Laboratory results from ChEMBL document CHEMBL5042476, “Structure-Based Design and Development of Chemical Probes Targeting Putative MOR-CCR5 Heterodimers to Inhibit Opioid Exacerbated HIV-1 Infectivity” (J Med Chem, 2021).
Active and inactive are the calls of the source. The rule behind the calls is not given here.

Columns and labels:
[1] = biological target: T1, C-C chemokine receptor type 5 (Homo sapiens, UniProt P51681); test: Antagonist activity at CCR5 (unknown origin) expressed in HOS cells co-expressing Gqi-5 assessed as inhibition CCL5-stimulated Ca2+ mobilization by calcium mobilization assay; format: functional, cell-based
How it was run: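 HOS-CCR5 cells transfected with Gqi5, used 48 h post-transfection and loaded with Fluo4-AM for 45 min. Compound preincubated 15 min, then CCL5 (20 μL of 200 nM) added after 16 s of reading.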
Target sequence in this assay (P51681 whole entry): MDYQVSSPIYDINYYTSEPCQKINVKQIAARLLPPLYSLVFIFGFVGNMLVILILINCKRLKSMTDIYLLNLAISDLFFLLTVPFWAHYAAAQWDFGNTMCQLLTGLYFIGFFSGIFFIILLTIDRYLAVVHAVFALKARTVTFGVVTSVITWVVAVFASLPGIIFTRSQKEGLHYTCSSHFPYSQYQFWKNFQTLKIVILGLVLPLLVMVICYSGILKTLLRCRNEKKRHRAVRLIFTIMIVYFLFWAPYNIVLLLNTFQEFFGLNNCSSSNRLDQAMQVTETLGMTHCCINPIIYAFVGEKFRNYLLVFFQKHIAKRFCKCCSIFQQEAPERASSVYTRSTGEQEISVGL

[2] = biological target: Mu-type opioid receptor (Mus musculus) (UniProt P42866); test: Agonist activity at mouse MOR expressed in CHO cell membranes assessed as stimulation of [35S]-GTPgammaS binding measured after 1 hr by scintillation counting analysis relative to DAMGO; format: functional; conditions: Cell membrane
Mu-type opioid receptor [3] = biological target: T2, Mu-type opioid receptor (Mus musculus, UniProt P42866); test: Displacement of [3H]-naloxone from mouse MOR expressed in CHO cells incubated for 1.5 hrs by competitive radioligand binding assay; format: cell-based
How it was run: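 Mouse MOR CHO membranes (30 μg) with [3H]naloxone and test compound in TME buffer (50 mM Tris, 3 mM MgCl2, 0.2 mM EGTA, pH 7.4), 1.5 h at 30 °C, then filtered. IC50 converted to Ki by Cheng–Prusoff.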

Mu-type opioid receptor [4] = biological target: T2, Mu-type opioid receptor; test: Antagonist activity at mouse MOR expressed in CHO cells assessed as inhibition of DAMGO-induced calcium mobilization preincubated for 60 mins measured after 15 mins by calcium mobilization assay; format: functional, cell-based
How it was run: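 mMOR-CHO cells transfected with Gα for 4 h, plated and cultured 24 h. Triplicates; IC50 by nonlinear regression.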

[5] = biological target: T1, C-C chemokine receptor type 5; test: (§1) Inhibition of CCR5-mediated Luc-expressing HIV1 BaL Env-pseudotype virus infection in PHA-stimulated CCR5 expressing leukocytes containing human PBMC assessed as inhibition of viral entry in presence of 10 nM morphine by measuring luminescence at 100 nM pretreated for 1 hr before infection measured after 2 days of infection; format: cell-based; conditions: filed as antagonist
How it was run: (§2)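 Compound 100 nM added 1 h before infection with BaL Env-pseudotyped luciferase virus (50 pg p24/10^6 cells) in 24-well plates. Lysate luciferase measured; RLU normalized to infected untreated cells.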
Target sequence in this assay (P51681 whole entry, looked up): as the sequence (P51681 whole entry) above

[6] = biological target: T1, C-C chemokine receptor type 5; test: Inhibition of CCR5-mediated Luc-expressing HIV1 BaL Env-pseudotype virus infection in PHA-stimulated CCR5 expressing leukocytes containing human PBMC assessed as inhibition of viral entry by measuring luminescence at 100 nM pretreated for 1 hr before infection measured after 2 days of infection; format: cell-based; how it was run: as §2
Target sequence in this assay (P51681 whole entry, looked up): as the sequence (P51681 whole entry) above

[7] = Therapeutic index, ratio of TC50 for human GHOST CCR5 cells to EC50 for inhibition of CCR5-mediated HIV-1 Bal entry in human GHOST CCR5 cells; format: toxicity, cell-based; conditions: read-out: TI
How it was run: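 GHOST-CCR5 cells plated at 1×10^4/well, cultured 24 h, then compounds at 6 concentrations (0.001–100 μM) in triplicate. Efficacy plates got HIV-1 BaL at a predetermined titer; 6 days at 37 °C. Supernatant RT activity measured by tritiated TTP incorporation on poly rA/oligo dT gives EC50. […] TI = TC50/EC50.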

[8] = biological target: T1, C-C chemokine receptor type 5; test: Inhibition of CCR5-mediated Luc-expressing HIV1 BaL Env-pseudotype virus infection in CCR5 expressing leukocytes containing human PBMC assessed as inhibition of viral entry by measuring luminescence pretreated for 1 hr before infection measured after 2 days of infection; format: cell-based; conditions: filed as antagonist
How it was run: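 […] donor PBMCs, 2×10^5/well, in RPMI with 20 U/mL IL-2. Compound added 1 h before infection with BaL Env-pseudotyped luciferase virus (1.5 ng p24/well) and kept in culture. Luminescence read after 2 days.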
Target sequence in this assay (P51681 whole entry, looked up): as the sequence (P51681 whole entry) above

[9] = biological target: T1, C-C chemokine receptor type 5; test: as §1, with “[…]” for “morphine”; format: cell-based; conditions: filed as antagonist; how it was run: as §2
Target sequence in this assay (P51681 whole entry, looked up): as the sequence (P51681 whole entry) above

[10] = biological target: T1, C-C chemokine receptor type 5; test: Agonist activity at CCR5 (unknown origin) expressed in HOS cells co-expressing Gqi-5 assessed as stimulation of Ca2+ mobilization by calcium mobilization assay; format: functional, cell-based
How it was run: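 HOS-CCR5 cells transiently transfected with Gqi5, used 48 h later. Fluo4-AM loaded 45 min, compounds added, plate read 120 s at ex494/em516. Agonist arm: compound response recorded against CCL5 under the same conditions.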
Target sequence in this assay (P51681 whole entry, looked up): as the sequence (P51681 whole entry) above

[11] = Cytotoxicity against human GHOST CCR5 cells assessed as reduction in cell viability measured after 6 days by XTT assay; format: toxicity, cell-based; conditions: time 6 day, read-out: TC50
How it was run: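 GHOST CCR5 cells treated in triplicate at the same 6 concentrations without virus, 6 days at 37 °C. XTT/PMS added for 4 h at 37 °C and absorbance read at 450 nm (650 nm reference).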

Mu-type opioid receptor [12] = biological target: T2, Mu-type opioid receptor; test: Agonist activity at mouse MOR expressed in CHO cells coexpressing Gqi5 assessed as inhibition of DAMGO-induced calcium mobilization preincubated for 60 mins measured after 15 mins by calcium mobilization assay; format: functional, cell-based
How it was run: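 CHO cells stably expressing mouse MOR, transfected with Gαq15 for 4 h, plated 10,000 cells/well and cultured 24 h. […] Calcium fluorescence read ex494/em516. Triplicate per concentration; IC50 by nonlinear regression.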

[13] = biological target: C-C chemokine receptor type 5 (Macaca mulatta, UniProt P61813); test: Displacement of […] from recombinant rhesus macaque CCR5 expressed in Chem-1 cells by competitive radioligand binding assay; format: cell-based
How it was run: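 Rhesus CCR5 Chem-1 membranes (3 μg) in HEPES buffer pH 7.4 with 0.2% BSA, 0.10 nM [125I]MIP-1α and six concentrations from 0.1 nM to 10 μM, 90 min at 25 °C. Nonspecific binding with 0.1 μM MIP-1β; filters counted. Ki by Cheng–Prusoff (KD 0.31 nM, historical value).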

T2 sequence (P42866 whole entry): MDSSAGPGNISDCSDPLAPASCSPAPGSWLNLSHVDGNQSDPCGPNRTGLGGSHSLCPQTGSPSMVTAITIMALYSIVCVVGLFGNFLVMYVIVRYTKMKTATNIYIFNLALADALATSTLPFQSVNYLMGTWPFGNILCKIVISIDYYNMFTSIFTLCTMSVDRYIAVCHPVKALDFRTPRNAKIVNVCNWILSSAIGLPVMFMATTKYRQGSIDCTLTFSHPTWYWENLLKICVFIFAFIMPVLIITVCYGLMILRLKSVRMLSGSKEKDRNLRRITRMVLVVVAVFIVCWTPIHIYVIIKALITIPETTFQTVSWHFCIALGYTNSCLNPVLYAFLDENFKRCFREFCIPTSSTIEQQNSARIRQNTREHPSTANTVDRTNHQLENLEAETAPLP
Sequence of Mu-type opioid receptor (Mus musculus) (P42866 whole entry): as above

`CC(C)c1nnc(CCNC(=O)COCC(=O)NCCCCCNC(=O)COCC(=O)N[C@@H]2CC[C@@]3(O)[C@H]4Cc5ccc(O)c6c5[C@@]3(CCN4CC3CC3)[C@H]2O6)n1C1C[C@H]2CC[C@@H](C1)N2CC[C@H](NC(=O)C1CCC(F)(F)CC1)c1ccccc1` (some centres not stated) showed an IC50 [1] of 1260 nM, an Emax [2] of 19.4% and a Ki (Mu-type opioid receptor [3]) of 4.23 nM. It also gave an IC50 (Mu-type opioid receptor [4]) of 1100 nM.
`CC(C)c1nnc(CCNC(=O)COCC(=O)NCCCCCCCNC(=O)COCC(=O)N[C@@H]2CC[C@@]3(O)[C@H]4Cc5ccc(O)c6c5[C@@]3(CCN4CC3CC3)[C@H]2O6)n1C1C[C@H]2CC[C@@H](C1)N2CC[C@H](NC(=O)C1CCC(F)(F)CC1)c1ccccc1` (some centres not stated) gave an inhibition [5] of 55%, an IC50 [1] of 57.5 nM and an inhibition [6] of 22%. The selectivity ratio [7] was > 1080, the inhibition [8] was “Dose-Dependent Effect” and the inhibition [9] was 69%. The Ki (Mu-type opioid receptor [3]) was 6.05 nM, the IC50 (Mu-type opioid receptor [4]) was 50 nM and the Activity [10] was “inactive”. For the same molecule, the CC50 at 144 h [11] was > 100000 nM and the EC50 (Mu-type opioid receptor [12]) was 36.3 nM.
Molecule `CC(C)c1nnc(CCNC(=O)COCC(=O)NCCCCCCCCCNC(=O)COCC(=O)N[C@@H]2CC[C@@]3(O)[C@H]4Cc5ccc(O)c6c5[C@@]3(CCN4CC3CC3)[C@H]2O6)n1C1C[C@H]2CC[C@@H](C1)N2CC[C@H](NC(=O)C1CCC(F)(F)CC1)c1ccccc1` (some centres not stated) has an IC50 [1] of 965 nM, an Emax [2] of 4.27% and a Ki (Mu-type opioid receptor [3]) of 11.2 nM. It also gave an IC50 (Mu-type opioid receptor [4]) of 74.4 nM.
With `Cc1nnc(C(C)C)n1[C@@H]1C[C@H]2CC[C@@H](C1)N2CC[C@H](NC(=O)C1CCC(F)(F)CC1)c1ccccc1` the CC50 at 144 h [11] was > 500 nM.
`Cc1nnc(C(C)C)n1C1C[C@H]2CC[C@@H](C1)N2CC[C@H](NC(=O)C1CCC(F)(F)CC1)c1ccc(NC(=O)COCC(=O)NCCCCCCCNC(=O)COCC(=O)N[C@@H]2CC[C@@]3(O)[C@H]4Cc5ccc(O)c6c5[C@@]3(CCN4CC3CC3)[C@H]2O6)cc1` (some centres not stated) showed an IC50 [1] of 126 nM, an Emax [2] of 11.7% and a Ki (Mu-type opioid receptor [3]) of 51.8 nM. For the same molecule, the IC50 (Mu-type opioid receptor [4]) was 40 nM and the CC50 at 144 h [11] was > 100000 nM.
With `CNC(=O)COCC(=O)NCCCCCCCNC(=O)COCC(=O)NCCc1nnc(C(C)C)n1[C@@H]1C[C@H]2CC[C@@H](C1)N2CC[C@H](NC(=O)C1CCC(F)(F)CC1)c1ccccc1` the Ki [13] was 41 nM and the Activity [10] was “inactive”.
